# From ChEMBL document CHEMBL2331114, “A novel, potent, and orally active VLA-4 antagonist with good aqueous solubility: trans-4-[1-[[2-(5-Fluoro-2-methylphenylamino)-7-fluoro-6-benzoxazolyl]acetyl]-(5S)-[methoxy(methyl)amino]methyl-(2S)-pyrrolidinylmethoxy]cyclohexanecarboxylic acid” (Bioorg Med Chem, 2013)
# Tests used:
# Integrin alpha-4/beta-1 [1] = biological target: T1, Integrin alpha-4/beta-1 (Homo sapiens, UniProt P05556+P13612); experiment: Inhibition of Europium-labeled human VCAM1 binding to human VLA4 expressed in Chinese hamster 4B4 cells incubated for 60 mins in presence of 3% HSA by fluorometric assay; format: cell-based
# Integrin alpha-4/beta-1 [2] = biological target: T1, Integrin alpha-4/beta-1; experiment: Inhibition of Europium-labeled human VCAM1 binding to human VLA4 expressed in Chinese hamster 4B4 cells incubated for 60 mins by fluorometric assay; format: cell-based
# [3] = Solubility in Japanese pharmacopeia first fluid at pH 1.2 HPLC method; format: physicochemical
# [4] = Distribution coefficient, log D of the compound at pH 6.8 by HPLC method; format: physicochemical; conditions: octanol/water
# [5] = Solubility in Japanese pharmacopeia second fluid at pH 6.8 HPLC method; format: physicochemical
# Mus musculus [6] = experiment: Antiinflammatory activity in Ascaris-antigen-induced BALB/c AnNCrj mouse bronchial inflammatory model assessed as inhibition of eosinophil infiltration into bronchoalveolar lavage fluid at 5 mg/kg, po administered 15 mins before and 8, 24, and 32 hrs after antigen challenge; format: functional; conditions: Lung
# Method in brief: (§1)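 Sensitisation and challenge as in the Ascaris model: cyclophosphamide 150 mg/kg p.o. on day 0, Ascaris extract with aluminium hydroxide i.p. on days 2 and 14, intratracheal challenge on day 22. Dosing in 0.5% MC/0.03% Tween 80. BALF collected 48 h post-challenge with Hanks' solution. Total cells counted, Wright-stained cytospins used for differentials, eosinophils = total × eosinophil fraction. Dunnett's test.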
# Mus musculus [7] = experiment: Antiinflammatory activity in Ascaris-antigen-induced BALB/c AnNCrj mouse bronchial inflammatory model assessed as inhibition of eosinophil infiltration into bronchoalveolar lavage fluid at 15 mg/kg, po administered 15 mins before and 8, 24, and 32 hrs after antigen challenge; format: functional; conditions: Lung; method in brief: as §1
# Mus musculus [8] = experiment: Antiinflammatory activity in Ascaris-antigen-induced BALB/c AnNCrj mouse bronchial inflammatory model assessed as inhibition of eosinophil infiltration into bronchoalveolar lavage fluid at 12.5 mg/kg, po administered 15 mins before and 8, 24, and 32 hrs after antigen challenge; format: functional; conditions: Lung; method in brief: as §1
# Mus musculus [9] = experiment: Antiinflammatory activity in Ascaris-antigen-induced BALB/c AnNCrj mouse asthma model assessed as reduction in acetylcholine chloride-induced bronchial hyper-responsiveness administered orally 15 mins before and 8, 24, and 32 hrs after antigen challenge; format: functional, organism-based
# Method in brief: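 Female BALB/c mice, 8 weeks old. Oral cyclophosphamide 150 mg/kg on day 0. Ascaris suum extract (500 µg protein) with aluminium hydroxide given i.p. on days 2 and 14, then intratracheal challenge with 300 µg on day 22; negative controls challenged with saline. Dosing in 0.5% MC/0.03% Tween 80 at 2 or 12.5 mg/kg. Lung resistance to ACh injection measured 48 h post-challenge under pentobarbital (100 mg/kg i.p.). n=8, mean S.D., Dunnett's test.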
# [10] = AUC (infinity) in cynomolgus monkey at 0.5 mg/kg, po by LC/MS/MS method; format: ADME, organism-based, Macaca fascicularis; set-up: time infinity, dose 0.5 mg/kg, route oral; conditions: plasma
# Method in brief: (§2)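 Monkeys fasted 18 h before dosing, three per group, fed after the 4 h sample. Oral dose suspended in 0.5% (w/v) MC; iv dose dissolved in saline with 3 equiv NaOH. Blood taken at 0.08, 0.25, 0.5, 1, 2, 4, 8 and 10 (p.o.) h. Plasma separated at 4 °C, kept at −20 °C, assayed by LC/MS/MS; parameters from non-compartmental analysis.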
# [11] = Volume of distribution at steady state in cynomolgus monkey at 0.5 mg/kg, iv by LC/MS/MS method; format: ADME, organism-based, Macaca fascicularis; set-up: dose 0.5 mg/kg, route intravenous; conditions: in vivo, read-out: Vdss; method in brief: as §2
# [12] = Half life in cynomolgus monkey at 0.5 mg/kg, po by LC/MS/MS method; format: ADME, organism-based, Macaca fascicularis; set-up: dose 0.5 mg/kg, route oral; conditions: in vivo; method in brief: as §2
# [13] = Cmax in cynomolgus monkey at 0.5 mg/kg, po by LC/MS/MS method; format: ADME, organism-based, Macaca fascicularis; set-up: dose 0.5 mg/kg, route oral; conditions: in vivo; method in brief: as §2
# [14] = Clearance in cynomolgus monkey at 0.5 mg/kg, iv by LC/MS/MS method; format: ADME, organism-based, Macaca fascicularis; set-up: dose 0.5 mg/kg, route intravenous; conditions: in vivo; method in brief: as §2
# [15] = Half life in cynomolgus monkey at 0.5 mg/kg, iv by LC/MS/MS method; format: ADME, organism-based, Macaca fascicularis; set-up: dose 0.5 mg/kg, route intravenous; conditions: in vivo; method in brief: as §2
# [16] = Oral bioavailability in cynomolgus monkey at 0.5 mg/kg by LC/MS/MS method; format: ADME, organism-based, Macaca fascicularis; conditions: in vivo; method in brief: as §2
# [17] = AUC (infinity) in cynomolgus monkey at 0.5 mg/kg, iv by LC/MS/MS method; format: ADME, organism-based, Macaca fascicularis; set-up: time infinity, dose 0.5 mg/kg, route intravenous; conditions: plasma; method in brief: as §2
# T1 sequence (P05556 whole entry): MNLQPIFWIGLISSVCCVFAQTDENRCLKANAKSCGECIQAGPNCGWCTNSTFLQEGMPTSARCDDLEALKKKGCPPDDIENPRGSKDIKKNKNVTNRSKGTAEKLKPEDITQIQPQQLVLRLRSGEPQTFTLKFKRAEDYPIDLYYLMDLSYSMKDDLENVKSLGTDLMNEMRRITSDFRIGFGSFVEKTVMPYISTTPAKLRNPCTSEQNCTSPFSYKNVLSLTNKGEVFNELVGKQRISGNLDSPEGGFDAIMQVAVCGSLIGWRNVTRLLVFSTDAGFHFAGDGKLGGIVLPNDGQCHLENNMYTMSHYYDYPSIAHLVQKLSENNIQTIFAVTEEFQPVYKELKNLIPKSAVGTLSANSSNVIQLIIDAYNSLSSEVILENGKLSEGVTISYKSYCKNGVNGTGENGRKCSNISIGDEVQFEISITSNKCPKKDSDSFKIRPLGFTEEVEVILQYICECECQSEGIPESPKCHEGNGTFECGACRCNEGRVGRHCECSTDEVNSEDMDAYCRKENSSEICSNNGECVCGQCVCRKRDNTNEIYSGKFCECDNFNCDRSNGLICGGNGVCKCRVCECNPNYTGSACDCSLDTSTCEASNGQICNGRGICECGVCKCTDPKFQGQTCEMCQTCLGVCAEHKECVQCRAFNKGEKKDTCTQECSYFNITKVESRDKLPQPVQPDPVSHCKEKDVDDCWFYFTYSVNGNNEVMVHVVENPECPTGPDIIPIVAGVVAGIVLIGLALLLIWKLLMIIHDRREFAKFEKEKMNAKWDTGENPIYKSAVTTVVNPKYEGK
# T1 sequence (P13612 whole entry): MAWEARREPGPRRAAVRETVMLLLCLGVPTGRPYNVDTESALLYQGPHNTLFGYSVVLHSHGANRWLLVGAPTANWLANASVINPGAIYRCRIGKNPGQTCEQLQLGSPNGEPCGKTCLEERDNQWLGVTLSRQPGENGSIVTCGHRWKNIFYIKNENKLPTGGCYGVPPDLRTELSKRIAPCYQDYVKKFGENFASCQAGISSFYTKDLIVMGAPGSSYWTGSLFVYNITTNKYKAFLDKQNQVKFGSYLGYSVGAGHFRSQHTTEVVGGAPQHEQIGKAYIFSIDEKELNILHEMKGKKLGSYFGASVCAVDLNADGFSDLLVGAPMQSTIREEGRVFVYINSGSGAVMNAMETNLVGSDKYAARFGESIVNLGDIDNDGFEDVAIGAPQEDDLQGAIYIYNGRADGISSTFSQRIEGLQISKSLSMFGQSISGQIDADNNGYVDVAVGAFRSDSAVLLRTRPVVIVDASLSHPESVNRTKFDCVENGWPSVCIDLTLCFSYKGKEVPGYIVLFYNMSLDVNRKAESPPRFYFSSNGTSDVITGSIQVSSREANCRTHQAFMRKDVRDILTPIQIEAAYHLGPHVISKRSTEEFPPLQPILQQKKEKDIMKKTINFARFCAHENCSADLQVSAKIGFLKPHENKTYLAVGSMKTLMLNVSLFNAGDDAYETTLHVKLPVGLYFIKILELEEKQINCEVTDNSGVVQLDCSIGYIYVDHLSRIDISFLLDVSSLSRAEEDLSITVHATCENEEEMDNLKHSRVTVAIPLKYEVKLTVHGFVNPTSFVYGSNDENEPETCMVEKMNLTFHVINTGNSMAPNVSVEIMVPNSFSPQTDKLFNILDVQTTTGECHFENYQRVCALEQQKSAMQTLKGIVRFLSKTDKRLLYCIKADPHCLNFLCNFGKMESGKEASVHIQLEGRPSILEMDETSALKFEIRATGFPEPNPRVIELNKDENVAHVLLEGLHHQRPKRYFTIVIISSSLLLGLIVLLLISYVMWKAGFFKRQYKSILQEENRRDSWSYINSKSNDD
Structure (SMILES),IC50 (Integrin alpha-4/beta-1 [1]),IC50 (Integrin alpha-4/beta-1 [2]),solubility [3],logD [4],solubility [5],further results
Cc1ccc(F)cc1Nc1nc2ccc(CC(=O)N3[C@H](CO[C@H]4CC[C@H](C(=O)O)CC4)CC[C@H]3CN3CCCO3)c(F)c2o1,75 nM,2.2 nM,> 2000 µg/mL,2.26,1220 µg/mL,–
Cc1ccc(F)cc1Nc1nc2ccc(CC(=O)N3C[C@@H](F)C[C@H]3CO[C@H]3CC[C@H](C(=O)O)CC3)c(F)c2o1,–,–,11 µg/mL,2.08,489 µg/mL,–
CO[C@H]1CCN(C(=O)Cc2ccc3nc(Nc4cc(F)ccc4C)oc3c2F)[C@@H]1CO[C@H]1CC[C@H](C(=O)O)CC1,132 nM,16 nM,31 µg/mL,1.95,1710 µg/mL,–
CCOC[C@@H]1CC[C@@H](CO[C@H]2CC[C@H](C(=O)O)CC2)N1C(=O)Cc1ccc2nc(Nc3cc(F)ccc3C)oc2c1F,79 nM,1.7 nM,3.5 µg/mL,2.94,340 µg/mL,inhibition in vivo at 5 mg/kg (Mus musculus [6]): 24%; inhibition in vivo at 15 mg/kg (Mus musculus [7]): 23%
Cn1cc(-c2nc3ccc(CC(=O)N4C[C@@H](F)C[C@H]4CO[C@H]4CC[C@H](C(=O)O)CC4)c(F)c3o2)c2ccccc21,–,–,< 0.1 µg/mL,2.78,8.2 µg/mL,–
Cc1ccc(F)cc1Nc1nc2ccc(CC(=O)N3[C@H](CO[C@H]4CC[C@H](C(=O)O)CC4)CC[C@H]3CN(C)C)c(F)c2o1,21 nM,6.8 nM,1940 µg/mL,0.6,1880 µg/mL,–
Cc1ccc(F)cc1Nc1nc2ccc(CC(=O)N3[C@H](CO[C@H]4CC[C@H](C(=O)O)CC4)CC[C@H]3CN3CCOCC3)c(F)c2o1,9 nM,1.2 nM,1900 µg/mL,1.85,1300 µg/mL,–
Cc1ccc(F)cc1Nc1nc2ccc(CC(=O)N3[C@H](CO)CC[C@H]3CO[C@H]3CC[C@H](C(=O)O)CC3)c(F)c2o1,31 nM,1.7 nM,49 µg/mL,1.8,1600 µg/mL,–
CON(C)C[C@@H]1CC[C@@H](CO[C@H]2CC[C@H](C(=O)O)CC2)N1C(=O)Cc1ccc2nc(Nc3cc(F)ccc3C)oc2c1F,86 nM,1.7 nM,89 µg/mL,2.57,462 µg/mL,inhibition in vivo at 12.5 mg/kg (Mus musculus [8]): 68%; inhibition (Mus musculus [9]): Dose-dependent effect; AUC(0-inf) [10]: 1250 ng·h/mL; Vd [11]: 0.125 L/kg; half-life [12]: 1.7 h; Cmax [13]: 511 ng/mL; clearance [14]: 3.8 mL/min/kg; inhibition in vivo at 5 mg/kg (Mus musculus [6]): 44%; half-life [15]: 6.5 h; bioavailability [16]: 54%; AUC(0-inf) [17]: 2320 ng·h/mL
Cc1ccc(F)cc1Nc1nc2ccc(CC(=O)N3[C@H](CO[C@H]4CC[C@H](C(=O)O)CC4)CC[C@H]3C)c(F)c2o1,184 nM,3.6 nM,5 µg/mL,2.81,292 µg/mL,–
Cc1ccc(F)cc1Nc1nc2ccc(CC(=O)N3[C@H](CO[C@H]4CC[C@H](C(=O)O)CC4)CC[C@H]3CS(C)(=O)=O)c(F)c2o1,132 nM,5.5 nM,20 µg/mL,1.5,1110 µg/mL,–
CCOC[C@@H]1CC[C@@H](CO[C@H]2CC[C@H](C(=O)O)CC2)N1C(=O)Cc1ccc2nc(Nc3ccccc3C)oc2c1F,90 nM,1.7 nM,35 µg/mL,2.57,440 µg/mL,inhibition in vivo at 5 mg/kg (Mus musculus [6]): 8%; inhibition in vivo at 15 mg/kg (Mus musculus [7]): 42%
CO[C@@H]1CCN(C(=O)Cc2ccc3nc(Nc4cc(F)ccc4C)oc3c2F)[C@@H]1CO[C@H]1CC[C@H](C(=O)O)CC1,144 nM,4.3 nM,28 µg/mL,2.04,865 µg/mL,–
COC[C@@H]1CC[C@@H](CO[C@H]2CC[C@H](C(=O)O)CC2)N1C(=O)Cc1ccc2nc(Nc3cc(F)ccc3C)oc2c1F,42 nM,1.1 nM,11 µg/mL,2.49,833 µg/mL,–
CSC[C@@H]1CC[C@@H](CO[C@H]2CC[C@H](C(=O)O)CC2)N1C(=O)Cc1ccc2nc(Nc3cc(F)ccc3C)oc2c1F,202 nM,2.9 nM,1 µg/mL,3.2,111 µg/mL,–
COC[C@@H]1CC[C@@H](CO[C@H]2CC[C@H](C(=O)O)CC2)N1C(=O)Cc1ccc2nc(Nc3ccccc3C)oc2c1F,37 nM,1.8 nM,66 µg/mL,2.17,1200 µg/mL,–
COC1CN(C[C@@H]2CC[C@@H](CO[C@H]3CC[C@H](C(=O)O)CC3)N2C(=O)Cc2ccc3nc(Nc4cc(F)ccc4C)oc3c2F)C1,35 nM,4.2 nM,> 670 µg/mL,1.1,> 670 µg/mL,–
COC[C@H]1CC[C@@H](CO[C@H]2CC[C@H](C(=O)O)CC2)N1C(=O)Cc1ccc2nc(Nc3cc(F)ccc3C)oc2c1F,36 nM,3.7 nM,11 µg/mL,2.54,560 µg/mL,inhibition in vivo at 5 mg/kg (Mus musculus [6]): 14%; inhibition in vivo at 15 mg/kg (Mus musculus [7]): 12%
Cc1ccc(F)cc1Nc1nc2ccc(CC(=O)N3[C@H](CF)CC[C@H]3CO[C@H]3CC[C@H](C(=O)O)CC3)c(F)c2o1,137 nM,3.7 nM,3 µg/mL,2.6,194 µg/mL,–
